Data published in PMC4213839 (Journal of Ginseng Research, 2014).

Format: in vivo, Sprague–Dawley rats
Outline: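 Male Sprague–Dawley rats (210–240 g) were fed a control diet or control diet plus 2.5, 5 or 10% test fiber for 2 wk, then dosed orally with test material at 200 or 2,000 mg/kg (n = 5 per group). Tail-vein blood was drawn at 0–24 h. Plasma was spun at 4,000 × g and deproteinized with acetonitrile. LC-MS/MS used MRM with an amlodipine internal standard. Cmax and Tmax were read from the profiles.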

[1] = 10% NUTRIOSE in the diet, ginseng extract-treated rats

fold increase of AUC of ginsenoside Rd by NUTRIOSE [1]: 1.34 fold
fold increase of Cmax of ginsenoside Rd by NUTRIOSE [1]: 1.34 fold
time after administration at which ginsenoside Rd was detected in blood (ginsenoside Rb1-treated rats): 8 h
AUC of ginsenoside Rd, fold higher in ginseng extract-treated than in ginsenoside Rb1-treated rats (same oral dosage of ginsenoside Rb1 and ginseng extract): 13.5 fold
SMILES: CC(C)=CCC[C@](C)(O[C@@H]1O[C@H](CO)[C@@H](O)[C@H](O)[C@H]1O)[C@H]1CC[C@]2(C)[C@@H]1[C@H](O)C[C@@H]1[C@@]3(C)CC[C@H](O[C@@H]4O[C@H](CO)[C@@H](O)[C@H](O)[C@H]4O[C@@H]4O[C@H](CO)[C@@H](O)[C@H](O)[C@H]4O)C(C)(C)[C@@H]3CC[C@]12C [ginsenoside Rd]
